Results on 2 compounds are retold here after paper PMC2229513 (The Journal of General Physiology, 2001).

Numbering of substitutions follows the chain as printed. Where two headings read alike, the source gives them in different places.

The target of one assay is T1, αE598A ENaC mutant (Rattus norvegicus, UniProt P37089+P37090+P37091, E598A).
T1 sequence (P37089 1-698 E598A): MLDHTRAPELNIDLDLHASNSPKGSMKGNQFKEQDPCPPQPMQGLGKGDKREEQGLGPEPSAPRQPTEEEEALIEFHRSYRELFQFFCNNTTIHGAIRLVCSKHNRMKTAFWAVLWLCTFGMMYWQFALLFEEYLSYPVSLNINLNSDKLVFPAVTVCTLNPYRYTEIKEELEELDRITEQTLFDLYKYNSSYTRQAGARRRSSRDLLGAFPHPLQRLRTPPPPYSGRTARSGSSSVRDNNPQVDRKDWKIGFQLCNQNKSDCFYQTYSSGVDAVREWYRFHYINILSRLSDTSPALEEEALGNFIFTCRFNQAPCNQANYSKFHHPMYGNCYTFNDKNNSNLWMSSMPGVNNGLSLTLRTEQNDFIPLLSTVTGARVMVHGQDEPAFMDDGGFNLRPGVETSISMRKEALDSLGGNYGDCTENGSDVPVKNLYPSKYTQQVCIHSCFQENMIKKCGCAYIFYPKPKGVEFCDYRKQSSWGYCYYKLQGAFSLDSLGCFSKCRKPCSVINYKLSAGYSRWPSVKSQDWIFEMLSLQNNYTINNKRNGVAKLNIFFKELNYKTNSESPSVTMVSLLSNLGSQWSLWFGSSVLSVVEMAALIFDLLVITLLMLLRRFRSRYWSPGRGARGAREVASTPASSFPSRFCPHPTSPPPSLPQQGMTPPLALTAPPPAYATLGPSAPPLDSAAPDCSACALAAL
T1 sequence (P37090 1-638): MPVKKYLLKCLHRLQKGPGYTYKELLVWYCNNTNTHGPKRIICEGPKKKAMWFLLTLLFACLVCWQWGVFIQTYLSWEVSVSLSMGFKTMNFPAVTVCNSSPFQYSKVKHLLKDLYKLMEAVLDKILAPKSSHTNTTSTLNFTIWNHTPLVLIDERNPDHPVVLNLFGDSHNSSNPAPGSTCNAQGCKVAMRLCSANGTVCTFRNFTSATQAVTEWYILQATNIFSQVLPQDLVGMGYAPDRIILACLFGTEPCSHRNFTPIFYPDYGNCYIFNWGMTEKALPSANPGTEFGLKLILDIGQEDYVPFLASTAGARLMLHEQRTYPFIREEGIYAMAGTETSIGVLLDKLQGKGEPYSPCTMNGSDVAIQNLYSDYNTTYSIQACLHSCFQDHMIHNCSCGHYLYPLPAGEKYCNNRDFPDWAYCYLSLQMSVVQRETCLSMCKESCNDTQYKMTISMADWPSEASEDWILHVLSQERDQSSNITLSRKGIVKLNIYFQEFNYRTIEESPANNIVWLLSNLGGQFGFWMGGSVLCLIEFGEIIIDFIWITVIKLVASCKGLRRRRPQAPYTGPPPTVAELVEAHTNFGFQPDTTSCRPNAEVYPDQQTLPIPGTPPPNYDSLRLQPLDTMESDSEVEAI
T1 sequence (P37091 1-650): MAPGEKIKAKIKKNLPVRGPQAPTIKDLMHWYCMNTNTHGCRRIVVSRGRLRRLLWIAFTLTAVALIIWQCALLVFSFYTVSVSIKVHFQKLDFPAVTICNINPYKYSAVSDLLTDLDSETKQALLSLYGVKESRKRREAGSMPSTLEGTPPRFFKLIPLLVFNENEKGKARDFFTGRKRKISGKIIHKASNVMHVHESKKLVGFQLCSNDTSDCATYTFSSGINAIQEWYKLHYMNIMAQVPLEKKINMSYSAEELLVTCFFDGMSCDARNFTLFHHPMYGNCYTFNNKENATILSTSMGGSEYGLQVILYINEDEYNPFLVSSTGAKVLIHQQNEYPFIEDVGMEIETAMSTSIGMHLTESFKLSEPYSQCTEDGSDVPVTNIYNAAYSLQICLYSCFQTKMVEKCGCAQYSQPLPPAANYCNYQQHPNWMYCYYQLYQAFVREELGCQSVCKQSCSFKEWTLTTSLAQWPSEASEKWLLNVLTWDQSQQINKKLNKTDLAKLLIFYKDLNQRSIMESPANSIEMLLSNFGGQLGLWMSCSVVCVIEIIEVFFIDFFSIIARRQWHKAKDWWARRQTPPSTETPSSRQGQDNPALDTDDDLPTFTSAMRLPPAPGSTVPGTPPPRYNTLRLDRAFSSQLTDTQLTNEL
In words: Amiloride block of αE598A mutant. The assay is classed as cell-based.

The subject of assay [1] is wt and mutant (αS589) ENaC channels. As to the kind of experiment: Block of ionic currents by 100 μM amiloride. The class given is cell-based, rat. Summed up: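 Oocytes were co-injected with rat αβγ ENaC cRNAs (100 nl, 100 ng/μl total, equal amounts of each subunit) and recorded by two-electrode voltage clamp 16–48 h later. Amiloride-sensitive current was taken as the difference between currents with and without 100 μM amiloride in the bath.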

A further assay addresses T2, αS589H ENaC mutant (Rattus norvegicus, UniProt P37089+P37090+P37091, S589H).
T2 sequence (P37089 1-698 S589H): T1 sequence (P37089 1-698 E598A) with S589H, A598E
T2 sequence (P37090 1-638): T1 sequence (P37090 1-638)
T2 sequence (P37091 1-650): T1 sequence (P37091 1-650)
The class given is cell-based. An outline of the steps: (§1)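 Stage V–VI Xenopus oocytes were pressure-injected with 100 nl of equal amounts of rat α, β and γ ENaC cRNAs (mutations in α only), 100 ng/μl total. Two-electrode voltage clamp was done 16–48 h post-injection. For other permeant cations, Na+ was replaced at the same concentration.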

The target in a further assay is T3, αS589D ENaC mutant (Rattus norvegicus, UniProt P37089+P37090+P37091, S589D).
T3 sequence (P37089 1-698 S589D): T1 sequence (P37089 1-698 E598A) with S589D, A598E
T3 sequence (P37090 1-638): T1 sequence (P37090 1-638)
T3 sequence (P37091 1-650): T1 sequence (P37091 1-650)
The assay is classed as cell-based. Summed up:
as §1

The target of the next assay is T4, αS589N ENaC mutant (Rattus norvegicus, UniProt P37089+P37090+P37091, S589N).
T4 sequence (P37089 1-698 S589N): T1 sequence (P37089 1-698 E598A) with S589N, A598E
T4 sequence (P37090 1-638): T1 sequence (P37090 1-638)
T4 sequence (P37091 1-650): T1 sequence (P37091 1-650)
The assay is classed as cell-based. Summed up:
as §1

The subject of assay [2] is ENaC mutants of α (S583), β (G525) or γ subunit (G537). Conditions: mutations of α S583, β G525 or γ G537; ref Schild et al. 1997; cited from earlier work.
For assay [3], the target named is T5, ENaC wt (Rattus norvegicus, UniProt P37089+P37090+P37091).
T5 sequence (P37089 1-698): T1 sequence (P37089 1-698 E598A) with A598E
T5 sequence (P37090 1-638): T1 sequence (P37090 1-638)
T5 sequence (P37091 1-650): T1 sequence (P37091 1-650)
The class given is cell-based. Summed up:
as §1

The target in assay [4] is T5, ENaC wt. In words: Effect of extracellular MTSEA on INa. The class given is cell-based. Conditions: 2-min extracellular application of 2.5 mM MTSEA. Summed up: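 Two-electrode voltage clamp was run on Xenopus oocytes 16–48 h after injecting rat αβγ ENaC cRNAs (100 nl, 100 ng/μl total). INa was the current sensitive to 100 μM amiloride. Aqueous MTSEA stock was made fresh, kept on ice and diluted into bath immediately before use.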

On to `N=C(N)NC(=O)c1nc(Cl)c(N)nc1N` [amiloride], for which the “amiloride block compared with wt” value at αE598A ENaC mutant is reported as “not different from wt”. For the same compound, the “block of ionic currents” value in assay [1] was “completely blocked”. For the same compound, the IC50 (as a rule, the concentration that inhibits the measured activity by half) on αS589H ENaC mutant was 2800 ± 650 nM; on αS589D ENaC mutant it was 100 ± 20 nM; on αS589N ENaC mutant (IC50 for amiloride block of the NH4+ current, NH4+ current, n = 6–7) it was 190 ± 60 nM; against αS589N ENaC mutant (IC50 for amiloride block, Na+ as the main extracellular cation, n = 6–16) it was 440 ± 50 nM; at ENaC wt [3], 180 ± 80 nM. In addition, the “increase of the IC50 for amiloride block (factor vs wt)” value at αS589H ENaC mutant (αS589H relative to ENaC wt) is listed as 16. The “decrease of channel affinity for amiloride” value in assay [2] is “two to three orders of magnitude”.
With `CS(=O)(=O)SCCN` [MTSEA, aminoethyl methanethiosulfate], the “ratio of INa after MTSEA application relative to the initial INa” value at ENaC wt [4] was 0.77 ± 0.33.
